Results on nine compounds are retold here after ChEMBL document CHEMBL1137455, “Replacement of the lactone moiety on podophyllotoxin and steganacin analogues with a 1,5-disubstituted 1,2,3-triazole via ruthenium-catalyzed click chemistry” (Bioorg Med Chem, 2007).

Molecules are shown by their SMILES. Calls of active or inactive are those of the source. The rule behind the calls is not given here.

What is called IC50 is the concentration that inhibits the measured activity by half.

Experiment [1] deals with SH-SY5Y. Briefly: Cytotoxicity against SH-SY5Y cells assessed as cell viability upto 100 uM after 48 hrs by MTT method. It is filed as functional, cell-based. As to conditions: Homo sapiens. In a few lines:
(§1)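 SH-SY5Y human neuroblastoma cells exposed to compounds for 48 h; viability read by MTT; dose–response curves; highest concentration tested 100 μM.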

In experiment [2] the test system is SH-SY5Y. Briefly: Cytotoxicity against SH-SY5Y cells assessed as cell viability after 48 hrs by MTT method. It counts as functional, cell-based. As to conditions: Homo sapiens. A digest of the protocol:
as §1
In general terms: Formazan colour is commonly taken as a measure of viable cells.

Experiment [3] addresses Tubulin (Homo sapiens) (UniProt P68371+Q9H4B7+P0DPH7+P68366+Q13509+Q71U36+P04350+Q3ZCM7+P07437+P68363+Q9BQE3+Q6PEY2+Q13885+Q9BVA1+Q9BUF5). Kind of experiment: Induction of tubulin depolymerization after 16 hrs. It counts as protein-complex assay. A digest of the protocol: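 Cells treated 16 h with tubulin-disrupting agents; proteins harvested in presence of paclitaxel to fix polymerized and unpolymerized tubulin; soluble (non-polymerized) and pellet (polymerized) fractions run on SDS-PAGE and immunoblotted with monoclonal mouse anti-tubulin antibody.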

In experiment [4] the test system is SH-SY5Y. Kind of experiment: Cytotoxicity against SH-SY5Y cells assessed as cell viability above 10 uM after 48 hrs by MTT method. It counts as functional, cell-based. As to conditions: Homo sapiens. A digest of the protocol: as §1

For the compound `COc1cc(C(O)c2cnnn2Cc2ccc3c(c2)OCO3)cc(OC)c1OC` (stereo unspecified), the Activity entry in experiment [1] was “Not toxic”. On to `COc1cc(C2c3cc4c(cc3Cn3nncc32)OCO4)cc(OC)c1OC` (racemic), for which the IC50 in experiment [2] was 1500 nM. Moreover, in experiment [3], the outcome was Active.

On to `CC(=O)O[C@H]1C(=O)[C@@]2(C)[C@H]([C@H](OC(=O)c3ccccc3)[C@]3(O)C[C@H](OC(=O)[C@H](O)[C@@H](NC(=O)c4ccccc4)c4ccccc4)C(C)=C1C3(C)C)[C@]1(OC(C)=O)CO[C@@H]1C[C@@H]2O`, for which the outcome in experiment [3] was inactive. As to `COc1cc(Cc2cnnn2Cc2ccc3c(c2)OCO3)cc(OC)c1OC`, the Activity result in experiment [1] is “Not toxic”. On to `COc1cc(Cn2nncc2Cc2ccc3c(c2)OCO3)cc(OC)c1OC`, for which the Activity entry in experiment [1] is “Not toxic”. For the compound `COc1ccc(/C=C\c2cc(OC)c(OC)c(OC)c2)cc1O`, in experiment [3], the result was Active. Take `COc1cc2c(c(OC)c1OC)-c1cc3c(cc1Cc1cnnn1C2)OCO3`: the IC50 in experiment [2] worked out at 1100 nM. `COc1cc([C@@H]2c3cc4c(cc3[C@H](O)[C@H]3COC(=O)[C@H]23)OCO4)cc(OC)c1OC` [PODOFILOX]: in experiment [2], the half-inhibitory concentration (IC50) turned out to be 7 nM. The result in experiment [3] was Active. With `COc1cc2c(c(OC)c1OC)-c1cc3c(cc1Cn1nncc1C2)OCO3`, in experiment [4], the Activity entry was “Toxic”.
